Converted amounts (≈) assume the structure as drawn.
Legend:
Escherichia coli = test: Antibacterial activity against Escherichia coli ATCC 25922 after 20 hrs by two fold dilution method; assay type: functional; conditions: ATCC 25922, 20 h
How it was run: (§1)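 Twofold agar dilution in Mueller–Hinton agar. Compounds were dissolved in DMSO and diluted into the medium at final 128–1 µg/mL. The inoculum was 10^4 CFU/plate, and a medium-plus-DMSO plate served as negative control. Plates were incubated at 35 °C for 20 h. MIC was taken as the lowest concentration giving complete growth inhibition. Experiments were run three times.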

Candida albicans [1] = test: Antifungal activity against Candida albicans MTCC 1637 at 300 ug/disk after 7 days by disk diffusion method; assay type: functional; conditions: MTCC 1637, 168 h, read-out: IZ
How it was run: (§2)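 Disc diffusion on Mueller–Hinton agar seeded with a standardized suspension, following NCCLS. Sterile 6 mm paper discs held 300 µg of test compound, amphotericin B at 10 µg as reference, or DMSO alone as negative control. Plates were incubated at 28 ± 2 °C for 7 days. Inhibition zone diameters (mm) were measured in triplicate and scored as 10–15, 16–21 or 22–28 mm.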

Staphylococcus aureus = test: Antibacterial activity against Staphylococcus aureus ATCC 29213 after 20 hrs by two fold dilution method; assay type: functional; conditions: ATCC 29213, 20 h; how it was run: as §1
Bacillus subtilis = test: Antibacterial activity against Bacillus subtilis MTCC 121 after 20 hrs by two fold dilution method; assay type: functional; conditions: MTCC 121, 20 h; how it was run: as §1
Pseudomonas aeruginosa = test: Antibacterial activity against Pseudomonas aeruginosa MTCC 741 after 20 hrs by two fold dilution method; assay type: functional; conditions: MTCC 741, 20 h; how it was run: as §1
Aspergillus niger [2] = test: Antifungal activity against Aspergillus niger at 300 ug/disk after 7 days by disk diffusion method; assay type: functional; conditions: 168 h, read-out: IZ; how it was run: as §2
Aspergillus flavus [3] = test: Antifungal activity against Aspergillus flavus at 300 ug/disk after 7 days by disk diffusion method; assay type: functional; conditions: 168 h, read-out: IZ; how it was run: as §2
Streptococcus mutans = test: Antibacterial activity against Streptococcus mutans MTCC 890 after 20 hrs by two fold dilution method; assay type: functional; conditions: MTCC 890, 20 h; how it was run: as §1
Salmonella typhi = test: Antibacterial activity against Salmonella typhi MTCC 733 after 20 hrs by two fold dilution method; assay type: functional, Salmonella enterica subsp. enterica serovar Typhi; conditions: Salmonella enterica, MTCC 733, 20 h
How it was run: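 Twofold agar dilution in Mueller–Hinton agar. Compounds dissolved in DMSO and diluted into medium to final 128–1 µg/mL; medium with DMSO at the same dilution as negative control. Inoculum 10^4 CFU/plate; incubated 35 °C for 20 h. MIC taken as lowest concentration giving complete growth inhibition, in µg/mL. Ampicillin and ciprofloxacin as references; three independent experiments.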

Candida albicans [4] = test: Antifungal activity against Candida albicans MTCC 1637 at 10 ug/disk after 7 days by disk diffusion method; assay type: functional; conditions: MTCC 1637, 168 h, read-out: IZ
Aspergillus niger [5] = test: Antifungal activity against Aspergillus niger at 10 ug/disk after 7 days by disk diffusion method; assay type: functional; conditions: 168 h, read-out: IZ
Aspergillus flavus [6] = test: Antifungal activity against Aspergillus flavus at 10 ug/disk after 7 days by disk diffusion method; assay type: functional; conditions: 168 h, read-out: IZ

| SMILES | MIC (Escherichia coli) [µg/mL] | zone of inhibition at 300 µg/disc (Candida albicans [1]) [mm] | MIC (Staphylococcus aureus) [µg/mL] | MIC (Bacillus subtilis) [µg/mL] | MIC (Pseudomonas aeruginosa) [µg/mL] | zone of inhibition at 300 µg/disc (Aspergillus niger [2]) [mm] | zone of inhibition at 300 µg/disc (Aspergillus flavus [3]) [mm] | MIC (Streptococcus mutans) [µg/mL] | MIC (Salmonella typhi) [µg/mL] | zone of inhibition at 10 µg/disc (Candida albicans [4]) [mm] | zone of inhibition at 10 µg/disc (Aspergillus niger [5]) [mm] | zone of inhibition at 10 µg/disc (Aspergillus flavus [6]) [mm] |
| --- | --- | --- | --- | --- | --- | --- | --- | --- | --- | --- | --- | --- |
| COc1ccccc1-c1nnc(Cn2cnc3ccccc32)o1 | 32 (≈ 104 µM) | 16 | 16 (≈ 52.2 µM) | 16 (≈ 52.2 µM) | > 128 | < 10 | < 10 |  |  |  |  |  |
| O=C(O)c1cn(C2CC2)c2cc(N3CCNCC3)c(F)cc2c1=O [CIPROFLOXACIN] | ≤ 1 |  | ≤ 1 | ≤ 1 |  |  |  |  |  |  |  |  |
| Cc1nc2ccccc2n1Cc1nnc(-c2ccc(Cl)cc2)o1 | > 128 | 22 | 2 (≈ 6.16 µM) | 4 (≈ 12.3 µM) |  | 10 | 22 | 4 (≈ 12.3 µM) |  |  |  |  |
| Clc1ccccc1-c1nnc(Cn2cnc3ccccc32)o1 | > 128 |  | 32 (≈ 103 µM) | 16 (≈ 51.5 µM) |  |  |  | 16 (≈ 51.5 µM) | 32 (≈ 103 µM) |  |  |  |
| CCc1nnc(Cn2cnc3ccccc32)o1 | 16 (≈ 70.1 µM) | 10 | 32 (≈ 140 µM) | 32 (≈ 140 µM) | > 128 | < 10 | 10 | 16 (≈ 70.1 µM) | 64 (≈ 280 µM) |  |  |  |
| Cc1nc2ccccc2n1Cc1nnc(CCCl)o1 | 32 (≈ 116 µM) | 16 | 4 (≈ 14.5 µM) | 8 (≈ 28.9 µM) |  | 10 | 10 | 8 (≈ 28.9 µM) | 16 (≈ 57.8 µM) |  |  |  |
| Cc1nc2ccccc2n1Cc1nnc(CCl)o1 | 16 (≈ 60.9 µM) | 10 | 16 (≈ 60.9 µM) | 16 (≈ 60.9 µM) |  | 16 | 10 | 32 (≈ 122 µM) | > 128 |  |  |  |
| Cc1nc2ccccc2n1Cc1nnc(-c2ccc(O)cc2)o1 | > 128 | 22 | 8 (≈ 26.1 µM) | 8 (≈ 26.1 µM) |  | 16 | 16 | 4 (≈ 13.1 µM) |  |  |  |  |
| COc1ccc(-c2nnc(Cn3cnc4ccccc43)o2)cc1 | 64 (≈ 209 µM) | 16 | 16 (≈ 52.2 µM) | 32 (≈ 104 µM) | 32 (≈ 104 µM) | < 10 | < 10 | 16 (≈ 52.2 µM) | 32 (≈ 104 µM) |  |  |  |
| COc1ccc(-c2nnc(Cn3c(C)nc4ccccc43)o2)cc1 | 16 (≈ 49.9 µM) | 22 | 2 (≈ 6.24 µM) | 8 (≈ 25 µM) | 64 (≈ 200 µM) | 16 | 16 | 4 (≈ 12.5 µM) | 16 (≈ 49.9 µM) |  |  |  |
| ClCc1nnc(Cn2cnc3ccccc32)o1 |  | 16 | 16 (≈ 64.3 µM) | 32 (≈ 129 µM) | 32 (≈ 129 µM) | 10 | 10 | 16 (≈ 64.3 µM) | 64 (≈ 257 µM) |  |  |  |
| Cc1nc2ccccc2n1Cc1nnc(-c2ccccc2Cl)o1 | > 128 | 16 |  |  |  | 16 | 16 | 16 (≈ 49.3 µM) | 32 (≈ 98.5 µM) |  |  |  |
| C[C@@H]1[C@H](O)[C@@H](C)/C=C/C=C/C=C/C=C/C=C/C=C/C=C/[C@H](O[C@@H]2O[C@H](C)[C@@H](O)[C@H](N)[C@@H]2O)C[C@@H]2O[C@](O)(C[C@@H](O)C[C@@H](O)[C@H](O)CC[C@@H](O)C[C@@H](O)CC(=O)O[C@H]1C)C[C@H](O)[C@H]2C(=O)O [AMPHOTERICIN B] |  |  |  |  |  |  |  |  |  | 22 | 22 | 22 |
| Cc1nnc(Cn2cnc3ccccc32)o1 | 16 (≈ 74.7 µM) | 16 | 16 (≈ 74.7 µM) | 16 (≈ 74.7 µM) | > 128 | 16 | 16 | 16 (≈ 74.7 µM) | 32 (≈ 149 µM) |  |  |  |
| ClCCc1nnc(Cn2cnc3ccccc32)o1 |  | 16 | 16 (≈ 60.9 µM) | 16 (≈ 60.9 µM) | 32 (≈ 122 µM) | 16 | 10 |  | 64 (≈ 244 µM) |  |  |  |
| Cc1nc2ccccc2n1Cc1nnc(-c2ccccc2)o1 | 32 (≈ 110 µM) |  | 8 (≈ 27.6 µM) | 8 (≈ 27.6 µM) |  |  |  | 8 (≈ 27.6 µM) | 64 (≈ 220 µM) |  |  |  |
| Oc1ccccc1-c1nnc(Cn2cnc3ccccc32)o1 | 64 (≈ 219 µM) |  | 32 (≈ 109 µM) |  | 64 (≈ 219 µM) |  |  |  | 16 (≈ 54.7 µM) |  |  |  |
| Cc1nc2ccccc2n1Cc1nnc(-c2ccccc2O)o1 | 32 (≈ 104 µM) |  |  | 16 (≈ 52.2 µM) |  |  |  | 8 (≈ 26.1 µM) | 32 (≈ 104 µM) |  |  |  |
| COc1ccccc1-c1nnc(Cn2c(C)nc3ccccc32)o1 | 64 (≈ 200 µM) | 16 | 8 (≈ 25 µM) | 4 (≈ 12.5 µM) | 64 (≈ 200 µM) | 16 | 16 | 8 (≈ 25 µM) | 16 (≈ 49.9 µM) |  |  |  |
| Clc1ccc(-c2nnc(Cn3cnc4ccccc43)o2)cc1 | 32 (≈ 103 µM) |  | 32 (≈ 103 µM) | 32 (≈ 103 µM) |  |  |  | 16 (≈ 51.5 µM) |  |  |  |  |
| Cc1nnc(Cn2c(C)nc3ccccc32)o1 | 64 (≈ 280 µM) | 22 | 4 (≈ 17.5 µM) | 4 (≈ 17.5 µM) | 64 (≈ 280 µM) | 16 | 16 | 8 (≈ 35 µM) | 16 (≈ 70.1 µM) |  |  |  |
| CC1(C)S[C@@H]2[C@H](NC(=O)[C@H](N)c3ccccc3)C(=O)N2[C@H]1C(=O)O [AMPICILLIN] | 4 (≈ 11.4 µM) |  | 2 (≈ 5.72 µM) | 2 (≈ 5.72 µM) | > 128 |  |  | 2 (≈ 5.72 µM) | > 128 |  |  |  |
| Oc1ccc(-c2nnc(Cn3cnc4ccccc43)o2)cc1 | 32 (≈ 109 µM) |  |  | 16 (≈ 54.7 µM) | 64 (≈ 219 µM) |  |  | 32 (≈ 109 µM) |  |  |  |  |
| c1ccc(-c2nnc(Cn3cnc4ccccc43)o2)cc1 | 64 (≈ 232 µM) |  | 16 (≈ 57.9 µM) | 16 (≈ 57.9 µM) |  |  |  | 32 (≈ 116 µM) | > 128 |  |  |  |
| CCc1nnc(Cn2c(C)nc3ccccc32)o1 | 32 (≈ 132 µM) | 16 | 4 (≈ 16.5 µM) | 8 (≈ 33 µM) | > 128 | 10 | 16 | 4 (≈ 16.5 µM) | 32 (≈ 132 µM) |  |  |  |
